# Screening data deposited in PubChem BioAssay by several laboratories.
# A selection: hits, their analogues and other compounds. The true share with any hit is near 3.1%.
# T cruzi inh: T. cruzi replication inhibition. inhibition, % (no concentration beside the values). T. cruzi beta-gal in NIH3T3, luminescence, 90 h. actives 1.4% (n = 300,000);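 active means mean inhibition across valid replicates above about 55%, limit read from the data; inconclusive means mean below that limit but half or more replicates reach it; inactive means mean below it, under half of replicates reach it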;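 further: signal also drops with host cell toxicity which is not excluded here; 0% = plate median of DMSO wells and 100% = zero luminescence signal; higher percent means less beta-gal luminescence so fewer parasites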
#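 Incubation – ≥90 h infection period, 3 h prior cell attachment · System – NIH/3T3 fibroblasts plus reporter T. cruzi · Doses – compound pinned at 50 nL/well, DMSO · Read-out basis – percent inhibition of parasite-derived β-gal signal · Signal – luminescent β-galactosidase signal after 60 min lysis · Also added – 5000 T. cruzi trypomastigotes/well · Medium – Low-serum DMEM with 2% FBS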
# Bfl-1 A1 inh: inhibitors of the anti-apoptotic protein A1, read as caspase activation | MEF A1-2A-BIM cells, Caspase-Glo 3/7 luminescence, 3 h; percent of clofoctol response, vehicle zero | AID 2462 | actives 0.066% (n = 330,000) | caspase activation, % (concentration not given with the values);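 active means over half of replicate activation scores above 10%, or exactly half above 10 with the replicate mean above 10; inconclusive means replicate mean below 10 yet half the replicates above 10; inactive means over half of replicates below 10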
# Beta cell apopt: beta cell apoptosis inhibition | actives 0.8% (n = 300,000) | INS-1E cytokine-induced death, ATP luminescence, 48 h; percent of positive-control rescue, neutral wells zero | protection from apoptosis, % (no concentration beside the values) | AID 435005;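 active means Every replicate reaches about 75%, or at least half do and their mean reaches it too, limit read from the data; inconclusive means At least half of replicates reach the limit but their mean does not; inactive means Under half of replicates reach the limit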;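 further: 0% = cytokine-treated negative control wells and 100% = positive control rescue; higher means more ATP so stronger rescue from cytokine killing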
# TAG inh: triacylglycerol accumulation inhibition; H9c2 cells, Nile Red lipid (TAG) fluorescence; cells loaded with 200 µM oleic acid; actives 0.66% (n = 230,000); inhibition, % at 12.5 µM; AID 651582;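 active means pattern-corrected inhibition of lipid staining of at least 50% with the nuclear-stain viability signal not falling by more than 50%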;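 further: 0% = DMSO wells and 100% = triacsin C control wells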
# CSC inhib: cancer stem cell inhibition; cancer stem cell-like cells viability, luminescence; actives 1.1% (n = 300,000); inhibition, % at 7.5 µM; AID 2717; in the data active means inhibition above about 75%; inconclusive means no clear call, values can overlap the other calls; tested in HMLE shEcad cells
# Calb FLC: C. albicans growth modulation with fluconazole. C. albicans CaCi-2 + fluconazole, Alamar Blue growth, 48 h. actives 0.57% (n = 300,000). growth inhibition, % (test concentration not listed). AID 1979;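 active means growth inhibition above about 58% in most replicates, limit read from the data, passing the limit was not always enough; inconclusive means exactly half the replicates above a set limit; inactive means most replicates below a set limit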;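 further: all wells also contain fluconazole at 8 µg/ml as a sub-toxic cotreatment; 0% = median of DMSO wells and 100% = median of geldanamycin control wells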
# * marks the source's active call; other numbers are inactive results; ? = inconclusive; . = no result given.
SMILES,T cruzi inh,Bfl-1 A1 inh,Beta cell apopt,TAG inh,CSC inhib,Calb FLC
CS(=O)(=O)N1CCc2cc(-c3csc(NC(=O)Cc4cccs4)n3)ccc21,60*,0,20,.,46,?
CCCn1c(Nc2nc3ccccc3n2C)nc2ccccc21,52,0,111*,151,104*,102*
Cc1cc(NC(=O)C(C)SCC(=O)OCC(=O)Nc2c(C)cccc2C(C)C)no1 (stereo not given),.,1,1,-8,.,.
OCCC#Cc1c(-c2ccsc2)sc2ccccc12,-11,-1,.,-4,68,-2
CCCCC(=O)NNC(=S)NC(=O)c1ccc(C)cc1,-27,0,3,-6,13,101*
COC(=O)C1CCN(CC(=O)Nc2cc(Cl)ccc2OC)CC1,55*,0,1,.,.,-15
CCN(CC)C(=S)SCC(=O)c1ccccc1,-3,-3,.,-7,9,-3
CN1C[C@@H]2[C@@H]3C(=O)N(C)C(=O)[C@@H]3[C@](Cc3ccccc3)(C1=O)N2C(=O)c1ccc(Cl)cc1,.,.,.,5,.,.
CC(C)c1ccc(S(=O)(=O)N2CCN(C(=O)C3CCN(C(=O)c4ccc(F)cc4)CC3)CC2)cc1,18,0,1,11,-14,8
C=CCn1c(=N)c(S(=O)(=O)c2ccc(C)c(C)c2)cc2c(=O)n3ccccc3nc21,0,1,-11,.,19,-2
CCc1nc(NC(C)(C)C)c2cnn(-c3ccccc3)c2n1,21,1,-1,.,95*,9
CN(c1ccccc1)S(=O)(=O)c1ccc(C(=O)Nc2ccncc2)cc1,70*,1,.,-26,6,3
CCCn1c(N)c(C(=O)CSc2nc(C3CC3)n(-c3ccccc3)n2)c(=O)[nH]c1=O,.,0,-3,8,-6,.
CC(C)(C)NC(=O)C[C@H]1C[C@H](C(=O)N2CCOCC2)[C@@]2(CCC3CCCC3)c3[nH]c4cc(-c5ccco5)ccc4c3CCN2C1=O,.,.,.,44,.,.
Cc1ccc(-n2ncc3c2CCCC3NC(=O)c2ocnc2C)cc1C (stereo not given),-91,-1,80*,-43,4,1
Cc1c(Cl)cccc1Nc1nc(NCCO)c2ccccc2n1,56*,0,17,-28,23,-3
CC(=O)N(C)c1ccc(N=NC2C(=O)N(C(N)=S)N=C2C)cc1 (stereo not given),-25,-8,1,6,-9,-10
Cc1c(Cl)cccc1NC(=S)NNS(=O)(=O)c1ccc([N+](=O)[O-])cc1,-12,0,-14,2,9,8
CCOCCCNC(=O)c1cn(CC)c2ccc(S(=O)(=O)N3CCC(C)CC3)cc2c1=O,6,1,2,.,-17,12
O=C(CN(C(=O)CNC(=O)c1cccs1)c1ccccc1F)NC1CCCC1,2,0,-2,.,-33,30
CC(C)CC(=O)c1c(O)c(C=O)c(O)c2c1O[C@@]1(C)[C@@H](C2)C[C@H]2C[C@@H]1C2(C)C,.,0,2,-2,107*,.
Cc1ccc(S(=O)(=O)Nc2ccc(Cl)cc2)cc1NC(=O)c1cc2c(s1)CCCC2,75*,1,8,.,20,15
Cc1c(C(=O)NC2CCCCC2C)oc2ccccc12 (stereo not given),-14,0,4,-11,-4,-26
Cc1ccc(-c2nc3ccccc3[nH]2)cc1NC(=O)c1ccco1,13,-1,1,3,-17,?
CCOC(=O)c1c(NC(=O)/C=C/c2ccc3c(c2)OCO3)sc(C)c1CC,-15,0,2,4,122*,-6
SMILES,T cruzi inh,Bfl-1 A1 inh,Beta cell apopt,TAG inh,CSC inhib,Calb FLC
CC1(C2CC2)NC(=O)N(CC(=O)Nc2ccccc2C#N)C1=O (stereo not given),.,.,.,3,.,.
CC(C)Oc1ccc(C(=O)NC2CCCCC2)cc1,-1,-3,5,-7,-8,-3
COCCN(C(=O)CCC(=O)Nc1ccccn1)C(C(=O)NCCC(C)C)c1ccc(F)cc1 (stereo not given),-1,0,-3,.,-11,-4
Cc1ccc(NC2=C(Cl)C(=O)c3ccccc3C2=O)cc1,-29,-1,3,.,112*,19
CCN1CCCC1CNC(=O)c1ccc(Sc2ccc(F)cc2)c([N+](=O)[O-])c1 (stereo not given),62*,0,-20,-20,79*,2
CCOC(=O)c1c(CSc2ccc(C)cc2)n(C)c2cc(Br)c(O)c(CN(C)C)c12,42,1,3,14,97*,0
Nc1oc2ccccc2c1C(=O)Cc1ccccc1O[C@@H]1O[C@H](CO)[C@@H](O)[C@H](O)[C@H]1O,-14,2,0,.,-2,-6
CC(Sc1nnnn1C)C(=O)NC1CCCC1 (stereo not given),.,1,-7,-14,7,.
CCOc1ccccc1N=C1SC(CC(=O)Nc2ccc(OC)cc2OC)C(=O)N1CCC1=CCCCC1 (stereo not given),58*,0,76*,.,14,-1
NC(=S)NN=Cc1nccc2c(C(F)(F)C(F)(F)C(F)(F)F)cccc12,.,.,.,74*,.,.
CCCC(=O)NC(c1ccc(OC)c(OC)c1)c1cc(Cl)c2cccnc2c1O (stereo not given),56*,0,91*,14,-10,13
C[C@]12c3[nH]c4ccc(Cl)cc4c3CCN1C(=O)[C@@H](CC(=O)NCc1cccc(C(F)(F)F)c1)C[C@@H]2C(=O)N1CCOCC1,.,.,.,29,.,.
Nc1ccc(C(=O)c2cccs2)cc1[N+](=O)[O-],9,0,-5,2,-8,126*
CC(C)Cn1c(N)c(C(=O)CSc2nc3ccccc3n2C)c(=O)n(C)c1=O,-2,0,1,.,1,23
Cc1cc(C)c2c(c1)/C(=N/Nc1ccc(S(N)(=O)=O)cc1[N+](=O)[O-])CCC2,-1,0,38,31,16,-2
CNc1nc(NCc2ccccc2)c2ccccc2n1,51,1,37,.,-16,-5
COc1ccc(NC(=O)c2cc(-c3cc(C)cc(C)c3O)n[nH]2)cc1Cl,1,1,14,31,99*,15
CN=c1scc(-c2ccccc2F)n1/N=C(\C)c1cccnc1,55*,-1,8,-27,11,-2
CC(Oc1ccc(Cl)cc1Cl)C(=O)NNC(=O)c1cccnc1 (stereo not given),1,0,-4,.,-1,.
CC(C)c1ccc(NC(=O)Cc2ccc(NC3=NC4CS(=O)(=O)CC4S3)cc2)cc1 (stereo not given),-23,0,3,20,0,3
COc1ccc(/C=N/NC(=O)c2cccc([N+](=O)[O-])c2)cc1OC,-5,-1,-3,.,-5,18
COc1ccc(NC(=O)Cc2ccccc2)cn1,-6,0,1,-18,-5,22
NC(N)=N/N=C/c1ccc(OCc2ccccc2)cc1,71*,-3,82*,.,36,-12
Cc1ccc(C(=O)NC(=O)OCCn2c(C)cnc2[N+](=O)[O-])cc1,-9,0,-10,5,-14,88*
CC(=O)NCCc1c[nH]c2ccc(OCc3ccccc3)cc12,-3,1,-10,3,-5,1
CCOC(=O)c1c(C)[nH]c(C(=O)OCC(=O)NC(C)(C)C)c1C,1,0,86*,-26,-11,-6
